# Screens from PubChem.
# This is a sample that favours compounds with a hit; in the whole collection about 4.7% have one here.
# IMP-1 inhibitor: blocks Pseudomonas aeruginosa IMP-1 metallo-beta-lactamase; 290,000 compounds, 0.45% hits; AID 1556; purified IMP-1, nitrocefin hydrolysis, epi-absorbance fluorescence; inhibition, % at 5.6 µM;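 active = inhibition above the mean plus 3 SD of all compounds in the same screening run, cut at about 4.5% in these data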;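 note: 0% = IMP-1 with DMSO and 100% = DMSO wells lacking enzyme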
#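 System: purified recombinant IMP-1 beta-lactamase. Medium: Zinc- and detergent-supplemented HEPES buffer, pH 7.1. Compound: one 5.6 µM dose […]. Schedule: 15 min preincubation plus 25 min reaction at 25 °C. Technique: Epi-absorbance fluorescence, 480 nm excitation, 530 nm emission.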
# Mdm2 MdmX PPI: human Mdm2/MdmX binding inhibition; AID 485346; SaOS-2 split-luciferase Mdm2/MdmX complementation, luminescence; 330,000 compounds, 3% hits; O15151+Q00987; inhibition, % at 8 µM;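 active = inhibition of at least 50% at 8 µM in the primary screen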
# aSyn UTR inh: MLPCN primary screen, SNCA 5' untranslated region. alpha-synuclein 5'UTR reporter, inhibitor activity. inhibition, % (tested at 7.5 µM). 300,000 compounds, 0.82% hits; in the data active = inhibition above about 60%;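 note: H4 neuroglioblastoma cells stably carrying SNCA 5'UTR luciferase fusion; 0% = DMSO wells and 100% = positive control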
# Jurkat NFkB inh: lowers PMA/ionomycin-induced NF-kB signal in Jurkat cells | PMA/ionomycin-induced NF-kB luciferase reporter, luminescence | inhibition, % at 4 µM | 330,000 compounds, 0.53% hits | AID 435003; in the data active = inhibition above about 50%
# 697 NFkB inh: lowers PMA/ionomycin-induced NF-kB signal in 697 B cells; 697 B-cell NF-kB luciferase reporter, 16 h; inhibition, % at 4 µM; 330,000 compounds, 0.33% hits; in the data active = inhibition above about 35%
# VIM-2 inh: inhibitors of Pseudomonas aeruginosa VIM-2 metallo-beta-lactamase. purified VIM-2, nitrocefin hydrolysis, epi-absorbance fluorescence. inhibition, % at 5.6 µM. 290,000 compounds, 0.89% hits;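 active = inhibition above the mean of all tested compounds plus 3 SD, cutoff set per screening run, cut at about 7.5% in these data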;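 note: red hydrolysis product quenches plate fluorescence so inhibitors raise well fluorescence; 0% = enzyme with DMSO and 100% = DMSO without enzyme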
# Mdm2 MdmX conf: confirmation of human Mdm2/MdmX interaction inhibitors; shares compounds with Mdm2 MdmX PPI; 10,000 compounds, 55% hits; AID 489028; inhibition, % at 8 µM; Mdm2-MdmX binding, luminescent assay; in the data active = inhibition above about 40%
# FLuc counter: full-length luciferase inhibition in Mdm2/MdmX counter-screen. inhibition, % at 8 µM. shares compounds with Mdm2 MdmX PPI. SaOS-2 full-length luciferase counterscreen, luminescence. 6,200 compounds, 77% hits;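 active = mean inhibition at 8 µM reaching about 37%, which flags the compound as non-specific, limit read from the data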;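 note: p53-null SaOS-2 cells with luciferase driven by a doxycycline-inducible promoter; compound on cells about two nights before reading with doxycycline added after day one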
# Active calls of the source: *; ? = inconclusive; . = no result given.
SMILES,IMP-1 inhibitor,Mdm2 MdmX PPI,aSyn UTR inh,Jurkat NFkB inh,697 NFkB inh,VIM-2 inh,Mdm2 MdmX conf,others
CCOC(=O)c1c(NC(C)=O)sc2c(OC)c(Br)ccc12,-8,21,7,0,7,-2,.,
CC(Oc1ccc(Cl)cc1Cl)C(=O)NNC(=O)c1ccncc1 (configuration not stated),.,4,6,9,13,.,.,
CC1CN(C(=O)c2cc(S(=O)(=O)N(C)c3ccc(F)cc3)ccc2Cl)CC(C)O1 (configuration not stated),-1,-2,-10,3,-52,1,.,
CCOC(=O)c1c(Nc2ccc(Cl)cc2)sc(/C=C2\C=Nc3ccccc32)c1O,-1,64*,-11,-7,-24,-2,18,
S=C(Nc1ccc(Cl)c(Cl)c1)NC1CCCCC1,-1,85*,-75,-15,-9,0,50*,FLuc counter=62*
COc1ccc(-n2ncc(Cl)c(Cl)c2=O)cc1,-2,100*,-155,28,-5,-3,99*,FLuc counter=52*
COc1cc(/C=C(\C#N)c2nc3ccc(C)cc3[nH]2)cc([N+](=O)[O-])c1O,-4,.,.,.,.,-3,.,
C=C1CCC[C@]2(C)C[C@H]3OC(=O)C(CN(Cc4ccc(OC)c(OC)c4)CC(C)O)[C@H]3CC12 (some centres not stated),-5,68*,-29,18,8,-4,48*,FLuc counter=40*
CN[C@H]1CCc2cc(OC)c(OC)c(OC)c2-c2ccc(N(C)CC(OC)OC)c(=O)cc21,4,71*,70*,30,-12,-2,49*,FLuc counter=66*
COc1ccc(C(=O)Nc2ccc3c(c2)C(=O)c2ccccc2C3=O)cc1OC,-3,-11,-9,-13,1,-3,.,
C[C@H](CO)N1C[C@H](C)[C@H](CN(C)Cc2ccccc2)Oc2ccc(NC(=O)Nc3ccc(F)cc3)cc2C1=O,.,65*,.,-1,3,.,27,
COc1ccc(CCNC(=O)/C=C/c2ccc3ccccc3n2)cc1OC,2,58*,13,20,13,-2,69*,FLuc counter=54*
CCOC(=O)C(CC)(CC)C(=O)/C=C/c1ccc(Br)cc1,-1,71*,-92,-9,-162,5,39,FLuc counter=66*
Cc1cc(C(=O)CCC(=O)N2CCN(c3ccccc3)CC2)c(C)s1,.,19,-11,1,0,.,.,
O=C(CCCC(=O)Nc1cccc(Br)c1)N/N=C/c1cc([N+](=O)[O-])ccc1O,-2,74*,-7,13,-43,-5,35,
Cc1ccccc1Nc1c(-c2ccncc2)nc2ccc(Cl)cn12,-1,75*,17,11,17,-3,49*,FLuc counter=71*
Cc1cn2nc(N)c3ccccc3c2n1,-2,-1,.,0,-5,1,.,
COc1ccc(OC(C)C(=O)Nc2ccc([N+](=O)[O-])cc2)cc1 (configuration not stated),-1,28,-6,9,7,-1,.,
Cc1ccc2c(cnn2C(=O)CCC(=O)NCc2cccc(Cl)c2)c1,-1,31,-6,14,15,-3,.,
COc1ccccc1/C=N/NC(=O)c1ccc(C)nc1,-3,23,-8,5,6,-3,.,
Cn1ccc2cc(-c3ccc4ncnc(NCc5cccs5)c4c3)ccc21,.,64*,.,-11,-59,.,57*,FLuc counter=25
COc1cc(C(=O)N/N=C(\C)c2ccccn2)cc(OC)c1OC,-4,77*,109*,32,6,-5,25,
N#CC1=C(N)NC(SCc2ccccc2)=C(C#N)C12CCCCC2,-3,64*,4,-1,8,-3,61*,FLuc counter=72*
CCCCC(=O)NC(c1cccs1)c1cc(Cl)c2cccnc2c1O (configuration not stated),-3,85*,80*,16,-22,-5,75*,FLuc counter=28
CCOc1ccc(NC(=O)Cc2c(C(=O)O)n(C)c3ccccc23)cc1,-6,10,15,-18,9,-3,.,
SMILES,IMP-1 inhibitor,Mdm2 MdmX PPI,aSyn UTR inh,Jurkat NFkB inh,697 NFkB inh,VIM-2 inh,Mdm2 MdmX conf,others
Cc1ccc(CNC(=O)CSc2nc3c(sc4ccccc43)c(=O)n2CCCN2CCCC2)cc1,-2,51*,?,-15,-19,1,48*,FLuc counter=42*
CCCCCCNC(=O)c1cccc(-c2ccc(C)c3ccccc23)n1,-4,-24,15,13,20,-5,.,
CC(=O)c1c(C)[nH]c(C(=O)N2CCN(c3cc(Cl)ccc3C)CC2)c1C,0,73*,?,48,-88,0,75*,FLuc counter=34
COc1ccc2nc(Nc3ccc4c(c3)OCO4)sc2c1,-2,21,-160,-77,-126,-3,.,
C=CCC[C@H](Cc1ccc(F)cc1)C(=O)OC[C@@H](NC(=O)[C@H](CC=C)CC(=O)NCCO)c1ccccc1,.,-17,.,-5,-28,.,.,
CC(=O)C1=C(O)C(=O)N(c2cccnc2)C1c1ccc(Cl)cc1 (configuration not stated),-2,7,-7,-12,26,2,.,
O=C(Nc1cccnc1)Nc1cccc(F)c1,-2,24,-33,0,2,-4,.,
Cc1ccc(C#CC[N+]2(CC#Cc3ccc(C)cc3)CCCCC2)cc1,-2,55*,19,29,19,-3,50*,FLuc counter=52*
Cc1ccc(CSc2ncnc3c2cnn3Cc2ccccc2)cc1C,0,10,0,5,27,-2,.,
COc1ccc(/C=C/c2c([N+](=O)[O-])c(=O)n(C)c(=O)n2C)c(OC)c1,-2,15,-8,4,-3,-2,.,
COc1cc(C(=O)OCC(=O)c2cc(C)n(C)c2C)cc(NC(=O)c2ccco2)c1OC,-1,74*,12,22,-6,-2,5,
CCOc1cc(/C=N/NC(=O)C(=O)NC)cc(Br)c1O,-1,3,22,-7,-17,-2,.,
COc1ccccc1NC(=O)c1ccc(C(=O)Nc2ccccc2OC)nc1,-3,26,-22,7,-4,-4,.,
O=C(CSc1nnc(-c2ccncc2)o1)Nc1cc(F)ccc1F,.,-22,.,-63,-44,.,.,
